Experiments:
B16 [1] = assay: Effect on the survival of mouse B16 melanoma cells was determined at a dose of 100 ug/mL in vitro; type: functional; conditions: read-out: Survival
Outline: (§1)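 B16 mouse melanoma cells from log-phase cultures seeded at 5 × 10^4 cells/mL in Dulbecco's modified Eagle medium with 10% newborn calf serum; after 24 h, exposed to agent (10 or 100 µg/mL) for 21 h, washed twice, fresh medium. Cells trypsinized and counted 48 h after start of incubation; viability by Trypan blue exclusion. Survival = T/C × 100 versus untreated control; mean of three samples.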

B16 [2] = assay: Effect on the survival of mouse B16 melanoma cells was determined at a dose of 10 ug/mL in vitro; type: functional; conditions: read-out: Survival; outline: as §1

Compound	viability at 100 µg/mL (B16 [1])	viability at 10 µg/mL (B16 [2])
Cc1c(N)nc(C(CC(N)=O)NCC(N)C(N)=O)nc1C(=O)NC(C(=O)NC(C)C(O)C(C)C(=O)NC(C(=O)NCCc1nc(-c2nc(C(=O)NCCC[S+](C)CC(=O)Nc3ccc([N+](=O)[O-])cc3)cs2)cs1)C(C)O)C(O[C@@H]1O[C@@H](CO)[C@@H](O)[C@@H](O)[C@@H]1O[C@H]1O[C@H](CO)[C@@H](O)[C@@H](OC(N)=O)[C@@H]1O)c1c[nH]cn1 (some centres not stated)	30%	46%
Cc1c(N)nc(C(CC(N)=O)NCC(N)C(N)=O)nc1C(=O)NC(C(=O)NC(C)C(O)C(C)C(=O)NC(C(=O)NCCc1nc(-c2nc(C(=O)NCCC[S+](C)CC(=O)N3CCCC3)cs2)cs1)C(C)O)C(O[C@@H]1O[C@@H](CO)[C@@H](O)[C@@H](O)[C@@H]1O[C@H]1O[C@H](CO)[C@@H](O)[C@@H](OC(N)=O)[C@@H]1O)c1c[nH]cn1 (some centres not stated)	29%	35%
Cc1c(N)nc(C(CC(N)=O)NCC(N)C(N)=O)nc1C(=O)NC(C(=O)NC(C)C(O)C(C)C(=O)NC(C(=O)NCCc1nc(-c2nc(C(=O)NCCC[S+](C)CC(=O)N3CCOCC3)cs2)cs1)C(C)O)C(O[C@@H]1O[C@@H](CO)[C@@H](O)[C@@H](O)[C@@H]1O[C@H]1O[C@H](CO)[C@@H](O)[C@@H](OC(N)=O)[C@@H]1O)c1c[nH]cn1 (some centres not stated)	28%	51%
Cc1c(N)nc(C(CC(N)=O)NCC(N)C(N)=O)nc1C(=O)NC(C(=O)NC(C)C(O)C(C)C(=O)NC(C(=O)NCCc1nc(-c2nc(C(=O)NCCC[S+](C)CC(=O)Nc3ccc4ccccc4c3)cs2)cs1)C(C)O)C(O[C@@H]1O[C@@H](CO)[C@@H](O)[C@@H](O)[C@@H]1O[C@H]1O[C@H](CO)[C@@H](O)[C@@H](OC(N)=O)[C@@H]1O)c1c[nH]cn1 (some centres not stated)	32%	48%
Cc1c(N)nc(C(CC(N)=O)NCC(N)C(N)=O)nc1C(=O)NC(C(=O)NC(C)C(O)C(C)C(=O)NC(C(=O)NCCc1nc(-c2nc(C(=O)NCCC[S+](C)CC(N)=O)cs2)cs1)C(C)O)C(O[C@@H]1O[C@H](CO)[C@H](O)[C@@H](O)[C@@H]1O[C@H]1O[C@@H](CO)[C@@H](O)[C@H](OC(N)=O)[C@H]1O)c1c[nH]cn1 (some centres not stated)	21%	38%
Cc1c(N)nc(C(CC(N)=O)NCC(N)C(N)=O)nc1C(=O)NC(C(=O)NC(C)C(O)C(C)C(=O)NC(C(=O)NCCc1nc(-c2nc(C(=O)NCCC[S+](C)CC(=O)Nc3ccccc3)cs2)cs1)C(C)O)C(O[C@@H]1O[C@@H](CO)[C@@H](O)[C@@H](O)[C@@H]1O[C@H]1O[C@H](CO)[C@@H](O)[C@@H](OC(N)=O)[C@@H]1O)c1c[nH]cn1 (some centres not stated)	27%	45%
COc1ccc(NC(=O)C[S+](C)CCCNC(=O)c2csc(-c3csc(CCNC(=O)C(NC(=O)C(C)C(O)C(C)NC(=O)C(NC(=O)c4nc(C(CC(N)=O)NCC(N)C(N)=O)nc(N)c4C)C(O[C@@H]4O[C@@H](CO)[C@@H](O)[C@@H](O)[C@@H]4O[C@H]4O[C@H](CO)[C@@H](O)[C@@H](OC(N)=O)[C@@H]4O)c4c[nH]cn4)C(C)O)n3)n2)cc1 (some centres not stated)	28%	40%
CCOC(=O)C[S+](C)CCCNC(=O)c1csc(-c2csc(CCNC(=O)C(NC(=O)C(C)C(O)C(C)NC(=O)C(NC(=O)c3nc(C(CC(N)=O)NCC(N)C(N)=O)nc(N)c3C)C(O[C@@H]3O[C@@H](CO)[C@@H](O)[C@@H](O)[C@@H]3O[C@H]3O[C@H](CO)[C@@H](O)[C@@H](OC(N)=O)[C@@H]3O)c3c[nH]cn3)C(C)O)n2)n1 (some centres not stated)	27%	43%
Cc1c(N)nc(C(CC(N)=O)NCC(N)C(N)=O)nc1C(=O)NC(C(=O)NC(C)C(O)C(C)C(=O)NC(C(=O)NCCc1nc(-c2nc(C(=O)NCCC[S+](C)CC(=O)NC3CC3)cs2)cs1)C(C)O)C(O[C@@H]1O[C@@H](CO)[C@@H](O)[C@@H](O)[C@@H]1O[C@H]1O[C@H](CO)[C@@H](O)[C@@H](OC(N)=O)[C@@H]1O)c1c[nH]cn1 (some centres not stated)	28%	38%
Cc1c(N)nc(C(CC(N)=O)NCC(N)C(N)=O)nc1C(=O)NC(C(=O)NC(C)C(O)C(C)C(=O)NC(C(=O)NCCc1nc(-c2nc(C(=O)NCCC[S+](C)CC(=O)NC(C)C)cs2)cs1)C(C)O)C(O[C@@H]1O[C@H](CO)[C@@H](O)[C@@H](O)C1OC1O[C@@H](CO)C(O)[C@@H](OC(N)=O)[C@@H]1O)c1c[nH]cn1 (some centres not stated)	23%	41%
Cc1c(N)nc([C@H](CC(N)=O)NC[C@H](N)C(N)=O)nc1C(=O)N[C@H](C(=O)N[C@H](C)[C@@H](O)[C@H](C)C(=O)N[C@H](C(=O)NCCc1nc(-c2nc(C(=O)NCCC[S+](C)C)cs2)cs1)[C@@H](C)O)[C@@H](O[C@@H]1O[C@@H](CO)[C@@H](O)[C@H](O)[C@@H]1O[C@H]1O[C@H](CO)[C@@H](O)[C@H](OC(N)=O)[C@@H]1O)c1c[nH]cn1 [BLEOMYCIN A2]	28%	39%

From ChEMBL document CHEMBL1123580, “Synthesis and biological properties of side-chain-modified bleomycins” (1987)
